Measurements as given in PMC7893122 (Acta Pharmaceutica Sinica. B, 2020).
Values belong to the molecule of their own block, whether it stands above or below them.

Assays:
[1] = tested on: HH signaling pathway (GLI-responsive firefly luciferase reporter); assay: Dual luciferase reporter assay; assay type: cell-based; details: for IC50: read-out: IC50 GLI-luc reporter
BRD4 (BD1) = BRD4 (BD1) (Homo sapiens, UniProt O60885); assay: Homogeneous time-resolved fluorescence binding assay, BRD4; details: for IC50: IC50 BRD4 (BD1), mean ± SD from three separate experiments; for fold less potent than compound 2 against BRD4: ratio of IC50 values
hERG channel = hERG channel (Homo sapiens, UniProt Q12809); assay: hERG inhibition; assay type: cell-based
[2] = Pharmacokinetics in Sprague–Dawley rats; assay type: in vivo; details: rat; for AUC(0-inf) / AUC(0-t) / MRT inf / clearance / half-life / Cmax / Tmax: Sprague-Dawley, plasma; for Vss_obs: i.v. 1 mg/kg
endogenous GLI2 = assay: Western blot of endogenous GLI2 in light2 cells; assay type: cell-based; details: 25 at 10 and 100 nmol/L, GDC-0449 100 nmol/L
How it was run: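 Light2 cells treated with test compound, lysed in LDS sample buffer, and run on SDS-PAGE. Immunoblotting used anti-GLI2 (1:1000), with GAPDH (1:5000) as reference.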

[3] = tested on: SMOA1 MB allografts (SMO^W539L); assay: SMOA1 MB allograft model; assay type: in vivo, nude mice; details: 20 mg/kg p.o., bid; Fig. 5A
How it was run: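 Primary SMOA1 MB allografts from ND2:SMOA1 transgenic mice grafted subcutaneously into nude mice. Dosing started at 100–150 mm3 tumour size: test compound p.o. twice daily, vehicle 0.5% CMC-Na, n ≥ 3 per group. Caliper measurement every 3 days; volume = 0.5 × length × width². Body weight tracked; group means ± SEM.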

SMO wild MB = details: 20 mg/kg p.o., bid; cited from earlier work

hERG channel, sequence (Q12809 whole entry): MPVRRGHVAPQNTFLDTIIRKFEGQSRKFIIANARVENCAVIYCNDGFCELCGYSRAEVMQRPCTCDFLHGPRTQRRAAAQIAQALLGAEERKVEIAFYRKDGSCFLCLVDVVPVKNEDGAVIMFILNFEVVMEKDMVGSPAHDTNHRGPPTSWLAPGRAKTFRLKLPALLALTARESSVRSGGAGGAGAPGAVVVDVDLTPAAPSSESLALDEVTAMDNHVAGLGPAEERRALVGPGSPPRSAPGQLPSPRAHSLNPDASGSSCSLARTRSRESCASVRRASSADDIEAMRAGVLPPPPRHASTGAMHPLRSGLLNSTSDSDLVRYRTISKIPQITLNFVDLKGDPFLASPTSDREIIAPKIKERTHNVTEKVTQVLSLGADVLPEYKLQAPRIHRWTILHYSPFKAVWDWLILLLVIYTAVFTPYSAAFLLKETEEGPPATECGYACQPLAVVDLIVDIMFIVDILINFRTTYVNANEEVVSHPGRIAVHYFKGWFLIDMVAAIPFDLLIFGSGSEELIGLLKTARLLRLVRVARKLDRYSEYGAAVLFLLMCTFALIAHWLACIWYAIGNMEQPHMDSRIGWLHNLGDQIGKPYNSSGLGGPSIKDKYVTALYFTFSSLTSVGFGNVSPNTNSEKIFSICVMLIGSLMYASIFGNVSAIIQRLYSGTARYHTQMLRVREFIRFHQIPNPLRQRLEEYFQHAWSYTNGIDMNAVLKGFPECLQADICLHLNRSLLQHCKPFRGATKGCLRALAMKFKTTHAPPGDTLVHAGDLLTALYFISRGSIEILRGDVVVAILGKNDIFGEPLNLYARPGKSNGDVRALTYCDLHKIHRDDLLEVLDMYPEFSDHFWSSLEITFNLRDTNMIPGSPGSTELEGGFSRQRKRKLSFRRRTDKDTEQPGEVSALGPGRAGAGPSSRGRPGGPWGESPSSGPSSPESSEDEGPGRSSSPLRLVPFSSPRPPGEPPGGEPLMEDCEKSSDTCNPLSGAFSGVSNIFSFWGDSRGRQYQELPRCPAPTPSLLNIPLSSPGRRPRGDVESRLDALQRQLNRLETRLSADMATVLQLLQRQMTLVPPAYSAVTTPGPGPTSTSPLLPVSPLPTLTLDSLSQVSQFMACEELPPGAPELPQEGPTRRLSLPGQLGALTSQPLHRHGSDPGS

Structure (SMILES): Cn1cc(-c2cc(N3CCCN(CCN4CCC(CO)C4)S3(=O)=O)ccc2Oc2ccc(F)cc2F)c2cc[nH]c2c1=O (stereo not shown) [Compound 22]
IC50 [1]: > 100 nM

Structure (SMILES): Cn1cc(-c2cc(N3CCCN(CC4(CO)COC4)S3(=O)=O)ccc2Oc2ccc(F)cc2F)c2cc[nH]c2c1=O [Compound 23]
IC50 (BRD4 (BD1)): 0.58 ± 0.1 nM | IC50 [1]: 45.8 ± 19.2 nM

Structure (SMILES): Cn1cc(-c2cc(N3CCCS3(=O)=O)ccc2Oc2ccc(F)cc2F)c2c(F)c[nH]c2c1=O [Compound 24]
IC50 (BRD4 (BD1)): 0.5 ± 0.06 nM | IC50 [1]: 0.93 ± 0.16 nM | IC50 (hERG channel): > 40000 nM | AUC(0-inf) ([2]; iv, 1 mg/kg): 509 ng·h/mL | AUC(0-t) ([2]; iv, 1 mg/kg): 509 ng·h/mL | MRT inf ([2]; iv, 1 mg/kg): 45.6 min | clearance ([2]; iv, 1 mg/kg): 33.2 mL/min/kg | half-life ([2]; iv, 1 mg/kg): 33.6 min | AUC(0-inf) ([2]; po, 3 mg/kg): 473 ng·h/mL | AUC(0-t) ([2]; po, 3 mg/kg): 473 ng·h/mL | Cmax ([2]; po, 3 mg/kg): 474 ng/mL | MRT inf ([2]; po, 3 mg/kg): 75.6 min | Tmax ([2]; po, 3 mg/kg): 30 min | half-life ([2]; po, 3 mg/kg): 57 min | Vss_obs [2]: 1.513 L/kg

Structure (SMILES): Cn1cc(-c2cc(N3CCCS3(=O)=O)ccc2Oc2ccc(F)cc2F)c2cc(C(=O)O)[nH]c2c1=O [Compound 26]
IC50 (BRD4 (BD1)): 21 ± 11 nM | fold less potent than compound 2 against BRD4 (BRD4 (BD1)): > 4 fold | IC50 [1]: > 100 nM

Structure (SMILES): Cn1cc(-c2cc(N3CCCCS3(=O)=O)ccc2Oc2ccc(F)cc2F)c2cc(C(=O)O)[nH]c2c1=O [Compound 27]
IC50 (BRD4 (BD1)): 14.3 ± 4.52 nM | fold less potent than compound 2 against BRD4 (BRD4 (BD1)): > 4 fold | IC50 [1]: > 100 nM

Structure (SMILES): Cn1cc(-c2cc(N3CCCS3(=O)=O)ccc2Oc2ccc(F)cc2F)c2cc(C(N)=O)[nH]c2c1=O [Compound 28]
IC50 (BRD4 (BD1)): 0.09 ± 0.04 nM | fold less potent for the HH pathway than against BRD4 ([1]; GLI-luc IC50 vs BRD4 (BD1) IC50): 16 fold | IC50 [1]: 1.5 ± 0.39 nM | IC50 (hERG channel): > 40000 nM

Structure (SMILES): Cn1cc(-c2cc(N3CCCCS3(=O)=O)ccc2Oc2ccc(F)cc2F)c2cc(C(N)=O)[nH]c2c1=O [Compound 29]
IC50 (BRD4 (BD1)): 0.09 ± 0.08 nM | IC50 [1]: 2.46 ± 0.3 nM

Structure (SMILES): CCNC(=O)c1cc2c(-c3cc(N4CCCS4(=O)=O)ccc3Oc3ccc(F)cc3F)cn(C)c(=O)c2[nH]1 [Compound 30]
IC50 (BRD4 (BD1)): 0.6 ± 0.41 nM | IC50 [1]: 0.05 ± 0.01 nM | IC50 (hERG channel): 6400 nM | AUC(0-inf) ([2]; iv, 1 mg/kg): 278 ng·h/mL | AUC(0-t) ([2]; iv, 1 mg/kg): 278 ng·h/mL | MRT inf ([2]; iv, 1 mg/kg): 47.6 min | clearance ([2]; iv, 1 mg/kg): 61.5 mL/min/kg | half-life ([2]; iv, 1 mg/kg): 40.8 min | AUC(0-inf) ([2]; po, 3 mg/kg): 9.91 ng·h/mL | AUC(0-t) ([2]; po, 3 mg/kg): 9.91 ng·h/mL | Cmax ([2]; po, 3 mg/kg): 15.2 ng/mL | MRT inf ([2]; po, 3 mg/kg): 53.4 min | Tmax ([2]; po, 3 mg/kg): 15 min | half-life ([2]; po, 3 mg/kg): 81 min | Vss_obs [2]: 2.891 L/kg

Structure (SMILES): CCNC(=O)c1cc2c(-c3cc(N4CCCCS4(=O)=O)ccc3Oc3ccc(F)cc3F)cn(C)c(=O)c2[nH]1 [Compound 31]
IC50 (BRD4 (BD1)): 0.13 ± 0.005 nM | IC50 [1]: 0.81 ± 0.24 nM | IC50 (hERG channel): 11700 nM | AUC(0-inf) ([2]; iv, 1 mg/kg): 217 ng·h/mL | AUC(0-t) ([2]; iv, 1 mg/kg): 213 ng·h/mL | MRT inf ([2]; iv, 1 mg/kg): 34.2 min | clearance ([2]; iv, 1 mg/kg): 77.6 mL/min/kg | half-life ([2]; iv, 1 mg/kg): 41.4 min | AUC(0-inf) ([2]; po, 3 mg/kg): 22.1 ng·h/mL | AUC(0-t) ([2]; po, 3 mg/kg): 18.3 ng·h/mL | Cmax ([2]; po, 3 mg/kg): 15.5 ng/mL | MRT inf ([2]; po, 3 mg/kg): 143 min | Tmax ([2]; po, 3 mg/kg): 19.8 min | half-life ([2]; po, 3 mg/kg): 93 min | Vss_obs [2]: 3.512 L/kg

Structure (SMILES): CN1CCN(CCCNC(=O)c2cc3c(-c4cc(N5CCCS5(=O)=O)ccc4Oc4ccc(F)cc4F)cn(C)c(=O)c3[nH]2)CC1 [Compound 32]
IC50 (BRD4 (BD1)): 0.75 ± 0.07 nM | IC50 [1]: > 100 nM

Structure (SMILES): Cn1cc(-c2cc(N3CCCS3(=O)=O)ccc2Oc2ccc3occc3c2)c2cc[nH]c2c1=O [Compound 33]
IC50 (BRD4 (BD1)): 2.85 ± 0.5 nM | IC50 [1]: 1.03 ± 0.28 nM

Structure (SMILES): Cn1cc(-c2cc(N3CCCCS3(=O)=O)ccc2N[C@@H]2C[C@@H](CO)[C@@H](O)C2)c2cc[nH]c2c1=O [Compound 39]
IC50 (BRD4 (BD1)): 3.42 ± 0.25 nM | IC50 [1]: > 100 nM

Structure (SMILES): CS(=O)(=O)c1ccc(C(=O)Nc2ccc(Cl)c(-c3ccccn3)c2)c(Cl)c1 [GDC-0449, reference compound]
Effect on abundance of endogenous GLI2 proteins (endogenous GLI2): no effect | Effect on tumor growth [3]: failed to affect the tumor growth | Tumor growth inhibition in SMO wild MB mice (SMO wild MB): complete tumor growth inhibition

Structure (SMILES): Cc1sc2c(c1C)C(c1ccc(Cl)cc1)=N[C@@H](CC(=O)Nc1ccc(O)cc1)c1nnc(C)n1-2 [OTX-015, reference compound]
IC50 [1]: 0.64 ± 0.02 nM

More lines, now with the values ahead:

IC50 (BRD4 (BD1)): 11.6 ± 1.8 nM | IC50 [1]: 40.6 ± 4.9 nM
Structure (SMILES): CN1C(=O)C(C)(C)Oc2c(-c3cn(C)c(=O)c4[nH]ccc34)cc(S(C)(=O)=O)cc21 [INCB-057643, reference compound]

IC50 [1]: 5.5 ± 1.3 nM
Structure (SMILES): Cc1noc(C)c1-c1cnc2c(-c3ccc(C(=O)O)cc3)cn([C@@H](C)c3ccccn3)c2c1 [PLX51107, reference compound]
